Shown are actives, neighbours in structure and some others; about 1.6% of the full set was active somewhere.
GSTO1 counter: GSTO1 inhibition, counter-screen for RBBP9 inhibitors | 1.1% of 300,000 active | recombinant GSTO1, activity-based probe fluorescence polarization | inhibition, % at 5.96 µM | P78417 | AID 1974;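 active means inhibition above the campaign mean inhibition plus 3 SD, cut at about 35% in these data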;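 further: 0% = GSTO1-1 with DMSO and 100% = wells lacking GSTO1-1 enzyme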
PAD4 inh: blocks human protein arginine deiminase 4; recombinant PAD4, RCA probe fluorescence polarization; 0.41% of 330,000 active; Q9UM07; AID 485272; inhibition, % at 6.36 µM;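 active means percent inhibition above a cutoff equal to the mean of all tested compounds plus 3 SD, cut at about 15% in these data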;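 further: 0% = PAD4 with RCA probe and DMSO and 100% = probe without PAD4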
UBC9 SUMO inh: blocks human SUMOylation mediated by UBC9; inhibition, % at 35 µM; P63279; AID 2006; HTRF SUMOylation assay, SAE1/SAE2 + UBC9, in vitro; 0.36% of 290,000 active; in the data active means inhibition above about 50%, passing the limit was not always enough; inconclusive means no clear call, values can overlap the other calls
Target sequence (P63279 whole entry, looked up): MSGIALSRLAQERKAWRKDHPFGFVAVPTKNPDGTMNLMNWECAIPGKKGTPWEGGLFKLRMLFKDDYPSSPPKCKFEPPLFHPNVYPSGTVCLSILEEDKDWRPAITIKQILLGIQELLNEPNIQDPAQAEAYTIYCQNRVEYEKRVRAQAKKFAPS
Apaf-1 inh: blocks human Apaf-1 apoptosome activity; 0.71% of 330,000 active; reconstituted apoptosome caspase-3 activity, DEVD-Rh110 fluorescence; inhibition, % at 20 µM; active means inhibition of at least 40% at 20 µM;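 further: plate controls were DMSO wells for no effect and DEVD-CHO caspase inhibitor wells for full effect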
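detection = Rh110 fluorescence intensity | test system = biochemical Apaf-1 apoptosome reconstitution | also added = cytochrome c and DEVD-Rh110 substrate | schedule = 30 min plus 50 min, RT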
TDP2 inh: TDP2 (human) inhibition, absorbance primary screen; O95551; recombinant TDP2, T5PNP hydrolysis, p-nitrophenol absorbance 415 nm; inhibition, % at 12.8 µM; 0.34% of 370,000 active;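 active means inhibition above the mean of all tested compounds plus 3 SD, set per campaign, cut at about 25% in these data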;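 further: 0% = DMSO with enzyme and 100% = buffer with substrate but no TDP2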
Target sequence (O95551 whole entry, looked up): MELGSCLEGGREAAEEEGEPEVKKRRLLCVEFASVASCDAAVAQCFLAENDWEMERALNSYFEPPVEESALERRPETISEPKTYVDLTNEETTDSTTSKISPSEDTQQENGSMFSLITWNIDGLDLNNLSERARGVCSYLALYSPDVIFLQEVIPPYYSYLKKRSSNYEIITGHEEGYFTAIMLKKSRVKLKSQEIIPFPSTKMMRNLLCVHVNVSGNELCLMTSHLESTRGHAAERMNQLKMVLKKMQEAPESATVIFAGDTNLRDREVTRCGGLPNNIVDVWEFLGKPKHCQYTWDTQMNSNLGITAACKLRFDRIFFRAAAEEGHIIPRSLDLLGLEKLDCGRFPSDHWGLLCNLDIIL
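Test system: human TDP2 enzyme; Input: 120 nM TDP2 per well; Buffer or medium: Mg2+-containing Tris-HCl buffer, pH 7.5; Reagent: 5 mM T5PNP; Dosing: 12.8 µM single point, 1% DMSO; Incubation: reaction 2 h, 37 °C; Detection: p-Nitrophenol epi absorbance; Read-out: % inhibition relative to enzyme-containing and enzyme-free wells; Replicates: single well per compound.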
GASC-1 inh: human JMJD2C demethylase inhibition; Q9H3R0; GST-JMJD2C(1-420) H3K9me3 demethylation, DELFIA europium; inhibition, % at 2.35 µM; 0.069% of 330,000 active;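 active means more than half of a compound's replicate wells show inhibition beyond 50%, single wells judged on their own value; inconclusive means some, but no more than half, of replicates pass 50% inhibition; inactive means no replicate passes 50% inhibition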;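 further: signal counts dimethyl H3K9 product captured on neutravidin plate; 0% = median of DMSO wells and 100% = 0.3 times that DMSO median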
GSTO1 inh conf: GSTO1 (human) inhibition, confirmation; recombinant GSTO1, probe fluorescence polarization; shares compounds with GSTO1 counter; inhibition, % at 5.96 µM; 54% of 2,400 active;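 active means inhibition above the primary screen's cutoff, its mean inhibition plus 3 SD, cut at about 35% in these data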;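 further: loss of polarization as inhibitors block binding of rhodamine sulfonate ester activity probe; 0% = GSTO1 with DMSO and 100% = wells lacking GSTO1 enzyme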
PAD4 FP conf: confirmation of human PAD4 inhibitors; shares compounds with PAD4 inh; recombinant PAD4, RCA probe fluorescence polarization; inhibition, % at 6.36 µM; 28% of 1,200 active;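 active means mean inhibition across replicates above the hit cutoff set by the earlier primary screen, cut at about 15% in these data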;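 further: inhibitors block active-site labeling by the probe so polarization falls; 0% = PAD4 with probe and DMSO and 100% = probe without PAD4 enzyme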
Apaf-1 inh conf: Apaf-1 inhibition, single-dose confirmed. shares compounds with Apaf-1 inh. reconstituted apoptosome, caspase-3 DEVD-Rh110 fluorescence. inhibition, % at 20 µM. 25% of 1,800 active. AID 504614;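 active means mean inhibition of at least 40% at 20 µM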;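 further: plate controls were DMSO wells for no effect and DEVD-CHO caspase inhibitor control wells for full effect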
Rh110 quench: counter-screen for Apaf-1 inhibitors: fluorescence interference. Rh110 fluorescence interference, quenched caspase reaction. 1,800 tested, under 10 active. activation (fluorescence interference), % at 20 µM. AID 504615. shares compounds with Apaf-1 inh;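 active means signal rise of 40% or more at 20 µM, treated as a fluorescence artifact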
Apaf1 inh interf: shows fluorescence interference in the Apaf-1 inhibitor assay format | shares compounds with Apaf-1 inh | fluorescence interference counterscreen, Apaf-1 assay format | IC50, µM | 460 tested, under 10 active | AID 588538; call rule not given here
TDP2 inh conf: confirmation of human TDP2 inhibitors; shares compounds with TDP2 inh; recombinant human TDP2, absorbance read-out; inhibition, % at 12.8 µM; 22% of 1,100 active; in the data active means inhibition above about 25%;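 further: 0% = vehicle with enzyme and 100% = no enzyme buffer only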
* hit, by the source's call; ? = inconclusive; · = no result given.

SMILES | GSTO1 counter | PAD4 inh | UBC9 SUMO inh | Apaf-1 inh | TDP2 inh | GASC-1 inh | GSTO1 inh conf | Apaf-1 inh conf | Rh110 quench | Apaf1 inh interf | TDP2 inh conf | others
CC(COc1ccc(F)cc1)CN1CCC(C(O)(c2ccccc2)c2ccccc2)CC1 (stereo not drawn) | · | · | · | · | 0 | · | · | · | · | · | ·
O=C(O)c1cc2c(ccc3ccccc32)o1 | -2 | -4 | -2 | -25 | 3 | 9 | · | · | · | · | ·
O=C(OC12CCCN(C1)/C(=C/c1ccncc1)C2)C1CCCCC1 (stereo not drawn) | · | · | · | · | 0 | · | · | · | · | · | ·
COc1ccc(Cn2cc(COC(=O)NCC(C)C)nn2)cc1 | · | · | · | · | 3 | · | · | · | · | · | ·
O=C(Cc1ccccc1Cl)NC1(O)C(=O)c2ccccc2C1=O | 67* | 14 | · | 89* | 47* | 35 | 67* | 65* | 1 | >100 | 54*
Oc1c(Br)cc(Br)cc1CNc1cccc2cccnc12 | 67* | 18* | 75* | 92* | 36* | 5 | 92* | 59* | 10 | >100 | 27* | PAD4 FP conf=-2
COc1cccc(-c2[nH]nc3c2C(c2ccsc2)C(C#N)=C(N)O3)c1 (stereo not drawn) | 51* | 6 | 67 | 60* | 12 | -15 | 33 | 11 | 4 | · | ·
O=C1c2cccc(Cl)c2C(=O)c2c1cccc2N1CCCC1 | 44* | -10 | · | 32 | 26* | 9 | 7 | · | · | · | 5
Cc1ccnc2c1ccc1cccnc12 | · | · | · | 5 | 1 | · | · | · | · | · | ·
C[n+]1cccc2c(Br)ccc([O-])c21 | 41* | 6 | 100 | 98* | 71* | -10 | 14 | 64* | 7 | >100 | 37*
CN1Cc2nnn(Cc3ccccc3)c2-c2cc(N3CCCC3)ccc2S1(=O)=O | · | · | · | · | 4 | · | · | · | · | · | ·
CCC(CNc1cc(OC)cc2cccnc12)NC1CCCCC1 (stereo not drawn) | 80* | 90* | 102* | · | 79* | -1 | 9 | · | · | · | 25* | PAD4 FP conf=14
Clc1cccc(C2Nc3cccc4cccc(c34)N2)c1Cl | 14 | -5 | 31 | 11 | 9 | -5 | · | · | · | · | ·
Oc1ccc(Br)cc1CNc1cccc2cccnc12 | 46* | -8 | 76 | 90* | 30* | 2 | 6 | 48* | 8 | >100 | 15
CCCCn1c(NC(=O)c2ccccc2Cl)c(C#N)c2nc3ccccc3nc21 | 94* | 72* | · | 93* | 38* | 35 | 64* | 59* | -1 | >100 | 72* | PAD4 FP conf=29*
CC(=O)Nc1ccc(S(=O)(=O)/N=C2\C(=O)c3ccccc3C([O-])=C2n2cc[n+](-c3ccccn3)c2)cc1 | 77* | 32* | 50 | 84* | 37* | -6 | 82* | 76* | 3 | >100 | 23 | PAD4 FP conf=2
CCC(CO)Oc1cc(NCc2ccccc2F)c2ncn(C(C)C)c2c1 (stereo not drawn) | · | -5 | · | 14 | 11 | 5 | · | · | · | · | ·
CN1CCc2cccc3c2[C@@H]1Cc1ccc(O)c(O)c1-3 | 94* | -2 | 1 | 50* | · | ? | 13 | 25 | 14 | · | ·
CC(C)C(=O)Nc1ccccc1C(=O)N/N=C/c1ccc([N+](=O)[O-])cc1 | -5 | 5 | -1 | 5 | 8 | -1 | · | · | · | · | ·

Compound activity from PubChem BioAssay.
